Bioassay records: PubChem BioAssay, several laboratories
Sampled rows, rich in hits. Any-hit rate of the full collection: about 2.6%.
T cell HTS = T cell immune modulation candidate | 2C CD8+ T cell-vesicle binding, flow cytometry; hits give low values | response (vesicle binding), % at 7 µM | 330,000 tested, 0.068% active | AID 2052;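 active = response, share of CD8 T cells binding vesicles, and their 90th percentile fluorescence all below set limits, cut at about 80% in these data, passing the limit was not always enough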;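 also: values below 100% mean blocked vesicle binding to the CD8+ T cells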
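System: murine 2C transgenic CD8+ T lymphocytes; also added: QL9-loaded Drosophila micro-vesicles; times: binding 1.5 h at 37 °C; measured by: flow cytometry, PE anti-B7-1 (FL2) versus Alexa647 anti-CD8 (FL8), PFA-fixed; control set: Peptide-free naked vesicles (low) and QL9 vesicles with 0.7% DMSO vehicle (high)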
Myeloid diff 2 = myeloid differentiation induction; ER-HoxA9 myeloid progenitors, lysozyme-GFP differentiation, flow cytometry; calls only at 10 µM; 360,000 tested, 1% active;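 active = normalized GFP-positive differentiation at or above the plate's own cutoff, the solvent-only control mean plus 3 SD; inconclusive = no clear call, values can overlap the other calls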;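 also: cells exposed to compound for four days before flow analysis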
Rce1 inhib = inhibitors of yeast Ras-converting enzyme; Q03530; yeast membranes, quenched prenylated peptide cleavage fluorescence; calls only; 290,000 tested, 0.27% active; AID 2563;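 active = fall in fluorescence gain of 50% or more versus controls, with final raw signal at or below 3038400; inconclusive = same 50% fall but final raw signal above 3038400; inactive = fall in fluorescence gain under 50%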;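 also: plate controls were neutral control wells for no effect and wells lacking membranes for full effect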
Rin1 Abl inh = human Rin1-Abl interaction inhibition. P00519+Q13671. TR-FRET Rin1/Abl binding, biochemical. inhibition, % at 7.35 µM. 360,000 tested, 0.4% active; in the data active = inhibition above about 5%, passing the limit was not always enough
GRK2 inh = blocks RNA aptamer binding to human GRK2. inhibition of aptamer binding, % at 10 µM. 330,000 tested, 0.59% active. bead flow cytometry, FAM-aptamer displacement from GRK2. P25098;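 active = inhibition of aptamer binding above 40%, roughly 3 SD of noise, on plates passing a quality check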;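 also: median bead fluorescence of bound FAM aptamer so fluorescent compounds give negative values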
SKN-1 block = C. elegans SKN-1 inhibition; 360,000 tested, 0.49% active; C. elegans VP596 Pgst-4::GFP/RFP ratio, acrylamide-induced, 24 h; inhibition, % at 21.8 µM; AID 624304;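 active = interference check ratio from 0.5 to 1.5 plus GFP to RFP signal ratio inhibition reaching or exceeding a fixed threshold, cut at about 30% in these data, passing the limit was not always enough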
Starred values were filed as active, the others as inactive; i = inactive; ? = inconclusive; / = not tested or not shown; + = active, no number.

SMILES	T cell HTS	Myeloid diff 2	Rce1 inhib	Rin1 Abl inh	GRK2 inh	SKN-1 block
O=C1NC2C(=CC(O)C(O)C2O)c2cc3c(cc21)OCO3 (stereo not given)	/	?	/	2	/	40*
CN1CCN(c2ccc3nccnc3c2)CC1	288	i	i	-3	1	9
CNC(=O)Oc1ccc2c(c1)C(=O)c1ccccc1CO2	316	+	i	3	0	12
Cc1cccc(C)c1-n1nnnc1C(C1CC1)N1CCC2(CC1)C(=O)NCN2c1ccccc1 (stereo not given)	/	i	/	1	/	-2
CN1C(=O)C(=Cc2cc([N+](=O)[O-])ccc2N2CCCCC2)C(=O)N(C)C1=O	380	i	i	4	0	-11
O=C1NC2C(=CC(O)C(O)C2O)c2cc3c(c(O)c21)OCO3 (stereo not given)	/	/	/	-3	/	55*
Oc1ccccc1C1NCc2ccccc2-n2cccc21 (stereo not given)	228	i	i	-3	0	-7
O=c1[nH]c(CN2CC=C(c3ccccc3)CC2)nc2scc(-c3ccccc3)c12	104	+	i	1	14	5
O=C(O)CCCc1ccc(N(CCCl)CCCl)cc1	586	i	i	0	2	-7
COCCCn1c(N)c(C(=O)Nc2ccccc2)c2nc3ccccc3nc21	338	i	i	0	0	-3
COc1ccc(CN2CCN(c3ccccc3F)CC2)cc1O	171	i	i	1	0	46*
Cn1c(O)c(/C=C/C=Nc2ccccc2)c(=O)n(C)c1=S	385	+	i	-2	0	16
C=CCn1c(C)c(C=C2C(=O)NC(=O)NC2=O)c2ccccc21	179	i	i	-2	7	40*
CN1CC(C(=O)c2ccc(Cl)cc2)C(c2ccc(Cl)cc2Cl)C1 (stereo not given)	667	i	+	-1	0	12
COC(=O)C1=C(c2ccc(F)cc2F)C[C@@H]2CC[C@H]1N2C(=O)NCCOc1ccccc1	360	i	/	2	0	28
c1ccc2c3c([nH]c2c1)CNCC3	115	+	i	1	0	-2
Cc1ccccc1N1C(=O)NC(=O)/C(=C\c2cc(Br)c(N3CCOCC3)o2)C1=O	434	i	i	-3	8	38*
O=C1NC(=S)SC1=Cc1ccc(N(CCCl)CCCl)cc1	/	+	/	5	/	32
COc1ccc(C(=O)C2CCCN(CC3CCCCC3)C2)cc1OC (stereo not given)	/	i	/	1	/	17
CC(=O)O[C@H]1CC[C@@]2(C)C(=CC[C@@H]3[C@@H]2CC[C@]2(C)C(=O)CC[C@@H]32)C1	89	i	/	2	0	0
Cc1cc(C(=O)N2CCC3(CC2)OCCO3)cs1	226	i	i	1	4	2
CCOC(=O)CNC(=O)N1Cc2ccccc2-n2nncc2C1	/	+	/	3	/	-9
CN1/C(=C\C=C2C(=O)NC(=S)NC2=O)C(C)(C)c2ccccc21	/	+	i	-20	/	25
CN1C(=O)/C(=C\c2ccc(Br)s2)C(=O)NC1=S	293	i	i	-1	1	37*
CCOC(=O)CNC(=O)N1Cc2cc(-c3ccccc3)ccc2-n2nncc2C1	/	i	/	2	/	12
SMILES	T cell HTS	Myeloid diff 2	Rce1 inhib	Rin1 Abl inh	GRK2 inh	SKN-1 block
O=c1c2ccccc2nc(CSc2ncnc3nc[nH]c23)n1-c1ccccc1Cl	i	i	/	-2	0	22
O=C(O)c1nn(Cc2ccc(Cl)cc2)c2ccccc12	/	+	/	-1	/	2
O=C1NC(=O)C(CCc2ccncc2)(Cc2ccc3c(c2)OCO3)C(=O)N1CCc1ccccc1 (stereo not given)	240	+	i	4	0	-7
CN1CC(C(=O)c2ccc(Cl)cc2)C(c2ccc(N(C)C)cc2)C1 (stereo not given)	237	i	i	1	0	-19
Cc1cc(N(CCCl)CCCl)ccc1C=Cc1ccncn1	/	?	/	-18	/	42*
COc1ccccc1-n1c(/C=C/c2ccc(O)cc2)nc2ccccc2c1=O	226	i	i	4	0	-8
